This note sets out measurements from PubChem BioAssay.

Assay [1] is described as follows: inhibitors of TNFa-induced NFkB p65 translocation, primary screen, imaging, HUVEC, MLSMR starter and 10KST1 sets (AID 438;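 active = inhibition above 20% together with a positive visual image hit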;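 also: compound added about 3h40 before a 20 min TNFalpha stimulation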;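 as to inhibition: signal is the nuclear over cytoplasmic p65 intensity ratio per well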). Conditions: HUVEC TNFa-induced p65 nuclear translocation; cell count: measured here: nuclei count (cytotoxicity indicator), at 2.08 µM; inhibition: at 2 µM, stronger effect = higher value, 0% TNFa-plus-vehicle, 100% no-TNFa wells.
Assay [2] in a line: endothelial E-selectin expression blockers – imaging, HUVEC, immunofluorescence, MLSMR starter and 10KST1 sets, primary screen (AID 487;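 active = visually confirmed hit in the image check and inhibition above 20%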;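 as to inhibition: signal is fraction of cell area covered by stained E-selectin grains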;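 as to nuclei count: 100% = median nuclei count of all wells on the same plate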). Conditions: HUVEC TNFalpha-induced E-selectin immunofluorescence imaging, at 2 µM; inhibition: stronger effect = higher value; nuclei count: measured here: cell number, toxicity.
A short description of assay [3]: Primary imaging screen for DUSP6 inhibitors that restore phospho-Erk in transfected HeLa cells, chemical complementation (AID 609).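 As to inhibition: phospho-Erk level distribution per well compared with pooled transfected vehicle control wells.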 Conditions: HeLa MKP-3 transfected, phospho-Erk imaging KS statistic, at 10 µM, cells stimulated with TPA for 15 min.
For assay [4], the target named is Dual specificity protein phosphatase 6 (Homo sapiens) (UniProt Q16828). Described as above. Conditions: HeLa MKP-3 transfected, phospho-Erk imaging KS statistic; at 10 µM; stronger effect = higher value; cells stimulated with TPA for 15 min.
For assay [5], the target named is Voltage-gated potassium channel subunit beta-2 (Rattus norvegicus) (UniProt P62483). Description: inhibitors of rat Kvbeta2 reductase activity – biochemical, NADPH fluorescence, primary screen (AID 622;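 active = fluorescence slope higher than the sample average by over 3 SD, cut at about -0.22 in these data, passing the limit was not always enough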;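 also: slope of raw intensity against log time taken from 70 to 1610 s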). Conditions: recombinant KvBeta, 4-cyanobenzaldehyde reduction, at 10 µM, stronger effect = higher value.
For assay [6] the target is unchanged. Briefly: enhancers of rat Kvbeta2 NADPH turnover – biochemical, NADPH fluorescence, primary screen (AID 623;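 active = NADPH fluorescence slope more negative than the mean of all samples by about 3 SD, 99.7% confidence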;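 also: fluorescence intensity change per second fitted from 20 to 320 s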). Conditions: Recombinant KvBeta, NADPH fluorescence decrease slope, 10 min; at 10 µM; stronger effect = lower value.
Assay [7] has as its target Alpha-2C adrenergic receptor (Homo sapiens) (UniProt P18825). Briefly: compounds altering alpha2C-coupled GIRK flux – cell-based, HEK293 alpha2C/GIRK1/2, thallium flux, primary screen (AID 624;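 active = fluorescence slope after compound addition differing from the mean of all screened samples at 99.7% confidence, in either direction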;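 also: slope of fluorescence ratio to pre-addition baseline per second over 15 to 24 s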). Conditions: thallium flux BTC fluorescence, at 10 µM, actives lie on both sides.
The nature of assay [8]: inhibitors of larval lipid processing in zebrafish, primary screen, whole organism, PED6 fluorescence, gall bladder and intestine (AID 686;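 active = a full or partial loss of lipid-probe fluorescence in the fish gall bladder, intestine or both, judged by eye; inactive = no fluorescence loss, or compound toxic to the fish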;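 also: signal comes from phospholipase A2 cleavage of quenched PED6 carried via bile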). Conditions: Zebrafish larvae PED6 lipid processing, fluorescence scoring; screened at 20 µM (by protocol). In a few lines: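 Doses: 20 µM single dose. Test system: live zebrafish larvae aged 5-7 days, whole organism. Quantity: five larvae per well. Measured by: By-eye fluorescence microscopy. Reagent: ingested quenched lipid PED6 at 100 nM. Read-out: visual per-well fluorescence inhibition score. Times: overnight exposure of larvae to compound plus PED6.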

Assay [9] is described as follows: loss of swimming-algae plug formation – whole organism, Chlamydomonas reinhardtii, WT vs cilia-less mutant, absorbance, 96-well, primary screen (AID 463189;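 active = inhibition at or above 50% relative to wild type and mutant plate controls; inactive = inhibition below 50%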;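 also: 0% = wild type cc124 cells in DMSO and 100% = ciliumless bld1 mutant cells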). Conditions: Chlamydomonas reinhardtii gravitaxis, OD600 absorbance, 2 days; at 10 µM; stronger effect = higher value.
Where [10] appears, read: measured here: cell density z-score.
Setting [11] is: measured here: nuclear c-Myc green intensity z-score.
Setting [12] is: measured here: nuclear pErk red intensity z-score, stronger effect = higher value.

The source made the active and inactive calls.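 The calls were made as follows, unless noted: active = compounds giving at least 50% inhibition in the cell-based MKP-3 phosphatase rescue imaging test; inactive = the rest.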

Chain of Voltage-gated potassium channel subunit beta-2 (Rattus norvegicus) (P62483 whole entry, looked up): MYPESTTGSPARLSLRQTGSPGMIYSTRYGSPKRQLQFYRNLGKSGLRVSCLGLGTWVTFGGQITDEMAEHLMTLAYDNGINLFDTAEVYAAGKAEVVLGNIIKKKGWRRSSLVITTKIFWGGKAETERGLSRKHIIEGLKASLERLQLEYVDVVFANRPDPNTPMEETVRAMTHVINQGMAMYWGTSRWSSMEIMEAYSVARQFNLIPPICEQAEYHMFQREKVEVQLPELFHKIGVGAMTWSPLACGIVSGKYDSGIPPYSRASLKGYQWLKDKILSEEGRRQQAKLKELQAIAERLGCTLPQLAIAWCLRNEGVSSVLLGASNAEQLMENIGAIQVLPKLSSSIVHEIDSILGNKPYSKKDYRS
Chain of Alpha-2C adrenergic receptor (Homo sapiens) (P18825 whole entry, looked up): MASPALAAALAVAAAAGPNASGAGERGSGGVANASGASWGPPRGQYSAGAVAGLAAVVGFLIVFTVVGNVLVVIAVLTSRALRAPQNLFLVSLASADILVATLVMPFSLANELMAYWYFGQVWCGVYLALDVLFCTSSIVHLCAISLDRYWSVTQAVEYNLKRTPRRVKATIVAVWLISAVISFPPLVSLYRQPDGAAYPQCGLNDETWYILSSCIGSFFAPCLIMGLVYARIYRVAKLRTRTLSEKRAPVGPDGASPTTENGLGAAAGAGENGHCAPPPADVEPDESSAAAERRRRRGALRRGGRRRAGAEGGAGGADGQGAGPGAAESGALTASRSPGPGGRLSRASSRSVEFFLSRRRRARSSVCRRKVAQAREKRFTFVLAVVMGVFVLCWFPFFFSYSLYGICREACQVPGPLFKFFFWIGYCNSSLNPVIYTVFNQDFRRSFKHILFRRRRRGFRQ
Chain of Dual specificity protein phosphatase 6 (Homo sapiens) (Q16828 whole entry, looked up): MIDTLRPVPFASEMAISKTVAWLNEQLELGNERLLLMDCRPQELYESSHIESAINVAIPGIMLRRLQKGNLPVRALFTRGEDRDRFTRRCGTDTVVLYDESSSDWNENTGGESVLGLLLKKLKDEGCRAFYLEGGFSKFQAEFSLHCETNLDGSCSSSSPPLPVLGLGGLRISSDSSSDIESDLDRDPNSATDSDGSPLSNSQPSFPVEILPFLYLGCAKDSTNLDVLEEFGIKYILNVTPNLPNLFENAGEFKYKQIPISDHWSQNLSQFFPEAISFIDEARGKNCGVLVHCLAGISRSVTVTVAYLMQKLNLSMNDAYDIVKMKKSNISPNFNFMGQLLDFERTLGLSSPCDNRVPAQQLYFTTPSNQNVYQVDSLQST

The inhibition is the change of the read-out against control, counted positive when it falls. For `CCCc1cc(C(=O)Cc2ccc(F)cc2)c(O)cc1O`, the cell count in assay [1] was 563. In addition, the inhibition in assay [1] was -8.9% (inactive); in [2], -180% (inactive); in assay [4], 19.8% (inactive); in assay [9], 74.4% (active). This compound yielded a nuclei count in assay [2] of 128%. Besides, the z-score was 0.0278 in [3] (setting [10]), -0.762 in assay [3] (setting [11]) and -1.21 in assay [3] (setting [12]). The fluorescence slope in assay [5] is -0.507 (inactive). In addition, the NADPH fluorescence slope in assay [6] was -3.4e-06 (inactive). Also, in [7], the slope was 0.00499 (inactive). In [8], the call was inactive.

Consider `O=C(CC(c1ccccc1)c1ccco1)N1CCOCC1` (centres undefined), for which the cell count in [1] was 294. Moreover, the inhibition in [1] is -28.3% (inactive); in assay [2], -96.2% (inactive); in [4], 14% (inactive); in assay [9], -5.11% (inactive). The compound further displayed a nuclei count in assay [2] of 84.1%. The z-score in assay [3] (setting [10]) is -0.599; in assay [3] (setting [11]), 0.143; in [3] (setting [12]), -0.229. In addition, the fluorescence slope in assay [5] was -0.429 (inactive). For the same compound, the NADPH fluorescence slope in assay [6] is -4.9e-05 (inactive). Besides, the slope in [7] is 0.00649 (inactive). Moreover, the outcome in [8] was inactive.

With `CCN(CC)CCCN1C(=O)C(O)=C(C(=O)c2ccc(C)o2)C1c1ccc(C)o1` (centres undefined), the cell count in [1] was 581. In addition, the inhibition was -17.5% (inactive) in assay [1], -104% (inactive) in assay [2], -2.47% (inactive) in [4] and 4.2% (inactive) in assay [9]. This compound gave a nuclei count in assay [2] of 153%. In addition, the z-score stood at 0.106 in assay [3] (setting [10]), 0.341 in assay [3] (setting [11]) and 0.337 in assay [3] (setting [12]). Also, the fluorescence slope in assay [5] is -0.485 (inactive). Besides, in [6], the NADPH fluorescence slope is -5.2e-05 (inactive). Besides, in assay [7], the slope is 0.00555 (inactive). In addition, in assay [8], the compound was called inactive.

On to `N/C(CCN1CCCCC1)=N/O`, for which the cell count in assay [1] was found to be 582. The inhibition in assay [1] is -29.9% (inactive); in [2], 25.5% (inactive); in assay [4], -4.27% (inactive); in [9] it was 12.2% (inactive). In assay [2], this compound gave a nuclei count of 169%. The values for the z-score in assay [3] (setting [10]), in assay [3] (setting [11]) and in assay [3] (setting [12]) were 0.685, -0.291 and -0.968, respectively. Further, the fluorescence slope in [5] is -0.418 (inactive). For the same compound, the NADPH fluorescence slope in [6] was -9.2e-06 (inactive). For the same compound, in [7], the slope was 0.00552 (inactive). Also, the outcome in assay [8] was inactive.

For the compound `CC(C)(C)C1=Nn2c(nnc2-c2ccco2)SC1`, the cell count in assay [1] is 663. In addition, the inhibition was -3.7% (inactive) in assay [1], -70.4% (inactive) in [2], -6.06% (inactive) in assay [4] and -3.69% (inactive) in assay [9]. Moreover, in assay [2], the nuclei count came out at 165%. For the same compound, the figures for the z-score in [3] (setting [10]), in assay [3] (setting [11]) and in [3] (setting [12]) were -0.164, 0.534 and -0.139, respectively. For the same compound, the fluorescence slope in [5] is -0.423 (inactive). Besides, the NADPH fluorescence slope in assay [6] was -0.000133 (inactive). Also, the slope in [7] was 0.00705 (inactive). Also, in assay [8], the outcome was inactive.

Regarding `CN(C)c1ccc(-c2nn3c(-c4ccc(Cl)cc4)nnc3s2)cc1`, the cell count in assay [1] amounted to 615. For the same compound, the inhibition in assay [1] is -7.8% (inactive); in [2], -183% (inactive); in assay [4] it was 19.1% (inactive); in [9], 14.6% (inactive). In assay [2], the nuclei count came out at 147%. Besides, the values for the z-score in assay [3] (setting [10]), in assay [3] (setting [11]) and in assay [3] (setting [12]) were 0.167, -0.869 and -2.02, respectively. The fluorescence slope in assay [5] was -0.409 (inactive). In addition, in assay [6], the NADPH fluorescence slope was -0.000319 (inactive). Further, in [7], the slope is 0.00702 (inactive). In addition, the compound was classed as inactive in assay [8].

`CCOc1cccc(C2C(C#N)=C(N)Oc3cc(C)oc(=O)c32)c1OCC` (centres undefined): the cell count in assay [1] was determined as 362. Further, the inhibition was -24.9% (inactive) in assay [1], -67.3% (inactive) in assay [2], 8.76% (inactive) in [4] and 10.1% (inactive) in assay [9]. Besides, the nuclei count in assay [2] came to 143%. Also, the figures for the z-score in assay [3] (setting [10]), in assay [3] (setting [11]) and in assay [3] (setting [12]) were 0.354, -0.768 and 1.02, respectively. Further, the fluorescence slope in [5] was -0.441 (inactive). Further, the NADPH fluorescence slope in assay [6] is -0.000143 (inactive). Further, the slope in assay [7] is 0.00434 (inactive). In assay [8], the compound was classed as inactive.

For the compound `CCCCc1ccc(NC(=O)CSC2=C(C#N)C(c3ccco3)C3=C(CCCC3=O)N2)cc1` (centres undefined), the cell count in [1] is 384. Also, the inhibition is -8% (inactive) in assay [1], -114% (inactive) in assay [2], 7.42% (inactive) in [4] and -5.66% (inactive) in assay [9]. The nuclei count in assay [2] worked out at 151%. The figures for the z-score in assay [3] (setting [10]), in assay [3] (setting [11]) and in assay [3] (setting [12]) were 0.415, 1.7 and -0.943, respectively. Further, the fluorescence slope in [5] was -0.44 (inactive). The NADPH fluorescence slope in assay [6] is -9.7e-05 (inactive). In [7], the slope is 0.00706 (inactive). The outcome in assay [8] was inactive.

Consider `CC1CN(C2CCN(C(=O)COc3ccccc3)CC2)CC(C)O1` (centres undefined), for which the cell count in [1] was 357. The inhibition in assay [1] is -12.6% (inactive); in assay [2], -160% (inactive); in assay [4], 1.75% (inactive); in assay [9] it was -3.28% (inactive). Besides, the nuclei count in assay [2] was found to be 111%. Also, the z-score in assay [3] (setting [10]) is -0.694; in [3] (setting [11]) it was 1.72; in assay [3] (setting [12]), -2.62. For the same compound, the fluorescence slope in assay [5] was -0.455 (inactive). For the same compound, the NADPH fluorescence slope in [6] was -1.3e-05 (inactive). Also, the slope in assay [7] is 0.00556 (inactive). Moreover, in assay [8], the compound was classed as inactive.

As for `N#CC12CCCCC1CC1CCCCC1(C#N)N2Cc1cccnc1` (centres undefined), the cell count in assay [1] amounted to 364. The inhibition is -10.3% (inactive) in [1], 3.8% (inactive) in [2], 17% (inactive) in [4] and 44.6% (inactive) in assay [9]. In assay [2], this compound returned a nuclei count of 97.2%. In addition, the results for the z-score in assay [3] (setting [10]), in assay [3] (setting [11]) and in [3] (setting [12]) were 1.59, -0.921 and -1.61, respectively. The fluorescence slope in assay [5] was -0.557 (inactive). Besides, the NADPH fluorescence slope in assay [6] was -6.5e-05 (inactive). Further, the slope in [7] is 0.00335 (inactive). In assay [8], the call was inactive.

In the case of `O=C(c1ccco1)N1CCN(c2ncnc3c2[nH]c2ccccc23)CC1`, the cell count in [1] was 462. For the same compound, the inhibition in [1] was 0.3% (inactive); in assay [2], -18.4% (inactive); in assay [4], 0.671% (inactive); in [9], -4.22% (inactive). In assay [2], this compound yielded a nuclei count of 138%. The z-score in assay [3] (setting [10]) was found to be 1.15; in [3] (setting [11]), 0.243; in [3] (setting [12]), 0.509. Moreover, the fluorescence slope in assay [5] is -0.359 (inactive). Also, in assay [6], the NADPH fluorescence slope is -1.6e-05 (inactive). Moreover, the slope in assay [7] was 0.00516 (inactive). Besides, the compound was classed as inactive in assay [8].

As to `N#Cc1c(N)nc(SCc2ccccn2)c(C#N)c1-c1cccs1`, in [1], the cell count turned out to be 526. In addition, the inhibition was -6.5% (inactive) in [1], -189% (inactive) in assay [2], 4.25% (inactive) in assay [4] and 1.02% (inactive) in assay [9]. The compound also yielded a nuclei count in [2] of 176%. Moreover, the figures for the z-score in assay [3] (setting [10]), in assay [3] (setting [11]) and in assay [3] (setting [12]) were 0.739, 1.34 and -0.969, respectively. Besides, in assay [5], the fluorescence slope is -0.289 (inactive). For the same compound, the NADPH fluorescence slope in assay [6] was 1.5e-05 (inactive). Further, in [7], the slope was 0.00485 (inactive). Further, the compound was called inactive in assay [8].

Take `CC(C)(C)NC(=O)CSc1nsc(SCC(=O)NC(C)(C)C)c1C#N`: the cell count in assay [1] was found to be 601. Moreover, the inhibition is -26% (inactive) in [1], 18.9% (inactive) in assay [2], -4.27% (inactive) in assay [4] and 12.4% (inactive) in assay [9]. Moreover, in [2], the nuclei count came to 178%. Also, the values for the z-score in assay [3] (setting [10]), in [3] (setting [11]) and in [3] (setting [12]) were -0.466, -1.37 and 0.955, respectively. In addition, in assay [5], the fluorescence slope was -0.412 (inactive). Also, the NADPH fluorescence slope in assay [6] is -6.5e-05 (inactive). Further, in assay [7], the slope is 0.00541 (inactive). Also, the compound was classed as inactive in assay [8].
